Measured values reported in the EternaBench riboswitch data.

Key:
[1] = tested on: MS2 coat protein; test: apparent Kd, MS2 coat protein; higher = weaker binding; RNA-MaP array; theophylline 2 mM where present
Procedure, shortened: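 In 100 mM Tris-HCl pH 7.5, 80 mM KCl, 4 mM MgCl2, BSA, DTT, yeast tRNA and Tween-20, SNAP-549-labelled MS2 coat protein was titrated from 0.7 or 1.5 nM, doubling to 3 µM, over designs transcribed by stalled E. coli RNA polymerase on Illumina sequencing-chip clusters. This was done first without ligand, then with ligand held constant. After green signal was normalised to red-channel RNA signal and control-cluster median Fmax, the apparent Kd was taken as the median of filtered per-cluster binding-curve fits.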

[2] = tested on: MS2 coat protein; test: apparent Kd, MS2 coat protein; higher = weaker binding; RNA-MaP array
Procedure, shortened: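 Apparent Kd values come from the median of binding-curve fits to single clusters. To obtain them, designed RNAs transcribed on an Illumina sequencing chip from sequenced DNA templates were incubated at room temperature with fluorescently labeled MS2 coat protein at 1.5 nM to 3 μM, with or without input ligand, for 0.8–1.5 h at the lowest and 10–20 min at the highest concentrations. Designs measured on fewer than 10 clusters were excluded.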

[3] = designed as: OFF switch for theophylline, no ligand
[4] = ligand present: theophylline, designed as: OFF switch for theophylline
[5] = designed as: ON switch for theophylline, no ligand
[6] = ligand present: theophylline, designed as: ON switch for theophylline
[7] = designed as: ON switch for flavin mononucleotide, no ligand
[8] = ligand present: flavin mononucleotide, designed as: ON switch for flavin mononucleotide
[9] = designed as: OFF switch for flavin mononucleotide, no ligand
[10] = ligand present: flavin mononucleotide, designed as: OFF switch for flavin mononucleotide

“ACAUGAACAUGAGGAUCACCCAUGUGGGAUACCAGCGUGUAUGAGCGCCCUUGGCAGCUCAUGACAUGAGGAUCACCCAUGUUGG” was tested, and the “apparent Kd” value [1, 3] was 262 nM and the “apparent Kd” value [1, 4] was 453 nM.
In the case of “GCACCAGGUACGGAUACCAGCUAUAGGUACAUGUCAGGACAUGAGGAUCACCCAUGUGGUAGCCCUUGGCAGCUGUACCUGGUGC”, the “apparent Kd” value [1, 3] is reported as 17.4 nM and the “apparent Kd” value [1, 4] is reported as 27.2 nM.
With “UGACAUUGCUGCGAUACCAGACAUGAGGAUCACCCAUGUACCAAGAAAACGUACAUAAAUGUCCCUUGGCAGCGCAGCAAUGUCU” the “apparent Kd” value [1, 3] was 524 nM and the “apparent Kd” value [1, 4] was 1360 nM.
With “UUUGAUAGGACAGAUACCAGCGUGUUGUAGAACAUGAGGAUCACCCAUGUAGUGAUCAAGCGCCCUUGGCAGCUGGUUUGUUAGG” the “apparent Kd” value [1, 5] was 170 nM and the “apparent Kd” value [1, 6] was 82.6 nM.
For “AAUUAAUUAACCGAUACCAGCCAACCAAAACAUGAGGAUCACCCAUGUAAGAAGAAGGGUGGCCCUUGGCAGCGGUUAAUUAAUU”, the “apparent Kd” value [1, 5] was 27.8 nM and the “apparent Kd” value [1, 6] was 9.07 nM.
For “AACAUGAGGAUCACCCAUGUCAUGUUGGAUACCAGCCAAUAAUAAGGCCCUUGGCAGCUAUAGAUCGAUGAUCCAUGAGGAUCAC”, the “apparent Kd” value [1, 3] was 34.5 nM and the “apparent Kd” value [1, 4] was 25.3 nM.
“AUACAACAUGAGGAUCACCCAUGUGCUUAAGUUAAAGGAUAUCUAGUGGAUUACAUGCGUAGAGAAGGUUAUUUUA” was tested, and the “apparent Kd” value [2, 7] was 12.2 nM and the “apparent Kd” value [2, 8] was 8.55 nM.
“CUAGAAGACACGGAGGAUAUGUUGUGUAUUACAUGAGGAUCACCCAUGUUCGGAAGUACCGAUUGACAGAAGGCCGUGCAAUCGCU” was tested, and the “apparent Kd” value [2, 7] was 6.66 nM and the “apparent Kd” value [2, 8] was 5.73 nM.
With “AACUGGAAGGAAGGAUAUUCAACCACGAUCAGUGCCAAGCACAUGAGGAUCACCCAUGUUGUCCUGAAGAAGGUCCUAUGUCAA” the “apparent Kd” value [2, 9] was 16.3 nM and the “apparent Kd” value [2, 10] was 11.5 nM.
“ACUCUCGGCUAAGGAUAUCUCCGACUGACCAAUAGAGAAGGUAGUCGACGUGCGAUCAGACAUGAGGAUCACCCAUGUGAAAUC” was tested, and the “apparent Kd” value [2, 7] was 7.07 nM and the “apparent Kd” value [2, 8] was 7.14 nM.
For “CGUGAAUACGAAGGAUAUGAAACAUGAGGAUCACCCAUGUAAGGUUUAAGCGACGGCUUGACAGGUCAGAAGGUCGUCCGCAUG”, the “apparent Kd” value [2, 7] was 42.2 nM and the “apparent Kd” value [2, 8] was 27.8 nM.
For “UGAAAUUACGGAGGAUAUCUAUUUACAUGAGGAUCACCCAUGUCCCAGCUACUGCUAUUAUCCGCAGAGAAGGCCGGUGAGUCC”, the “apparent Kd” value [2, 7] was 171 nM and the “apparent Kd” value [2, 8] was 105 nM.
With “GUUAUCGAACAUGAGGAUCACCCAUGUCAGAGCGGCCGACAGAGAAGGCCAAUUGACAAAUGAUUGGAGGAUAUCUGUACUUUU” the “apparent Kd” value [2, 7] was 19.3 nM and the “apparent Kd” value [2, 8] was 7.57 nM.
In the case of “UGUCAGGUCCAUAACAUGAGGAUCACCCAUGUAAGGCAUGAGCAGGAUAUCAAAAGUCGUAAGACAGAGAAGGGCUAAAUGACC”, the “apparent Kd” value [2, 9] is reported as 7 nM and the “apparent Kd” value [2, 10] is reported as 7.51 nM.
“AAAUAAGAGGAGAAGGGCAAAAUGUCGAACCGAGCAGGAUAUCCACAGAACAUGAGGAUCACCCAUGUGGUCAAACAGUACAAA” was tested, and the “apparent Kd” value [2, 7] was 54.4 nM and the “apparent Kd” value [2, 8] was 39 nM.
For “AUUAGGCUGCAGGAUAUGAAUCAUGUAACAAUUUCAGAAGGGCAUACAUGAGGAUCACCCAUGUAGUGAUCCGC”, the “apparent Kd” value [2, 9] was 109 nM and the “apparent Kd” value [2, 10] was 220 nM.
“GUGAUCAGCGAGAAGGAGCGUGAACUGUUACGGAGAUGUAACAUAACAUGAGGAUCACCCAUGUGCUAGGAUAUCGGUAAAUAU” was tested, and the “apparent Kd” value [2, 7] was 13.3 nM and the “apparent Kd” value [2, 8] was 7.4 nM.
In the case of “AUGGUGUCUUAAGGAUAUGCUCGACAUGAGGAUCACCCAUGUGCCUCGUUUUCCCAACCGAGGUCGCAGAAGGUAAGUGACGUG”, the “apparent Kd” value [2, 7] is reported as 313 nM and the “apparent Kd” value [2, 8] is reported as 37 nM.
In the case of “CCUUAAGCAUAAGGAUAUAAGUUUUGACUAAGUUUAGAAGGUAUGCUUGCAAGAUCCGGCAAUAACAUGAGGAUCACCCAUGUG”, the “apparent Kd” value [2, 9] is reported as 27.6 nM and the “apparent Kd” value [2, 10] is reported as 21.3 nM.
With “ACAUGAGGAUCACCCAUGUUGAACUACCAUCGAGGACCGGUACGGCCGCCACUCGCGUUCUCCUUAGCAUCAAGGUCCGCGAAAC” the “apparent Kd” value ([2]; designed as: OFF switch for tryptophan, no ligand) was 13.3 nM and the “apparent Kd” value ([2]; ligand present: tryptophan, designed as: OFF switch for tryptophan) was 12.7 nM.
For “GAUUGACAUGAGGAUCACCCAUGUAGCGUAUGGUGACUUCUGAAGGAUAUUAAUGCAGUGGCGGUUAAGAAGGUCAGCUAAUCG”, the “apparent Kd” value [2, 9] was 45.7 nM and the “apparent Kd” value [2, 10] was 35 nM.
In the case of “UCCUCGUAUUAAGGAUAUAGAAAAGUCACAUGAGGAUCACCCAUGUCUAAGGACGCACUAUGAGUCUAGAAGGUAAUCCGGAAU”, the “apparent Kd” value [2, 7] is reported as 78.9 nM and the “apparent Kd” value [2, 8] is reported as 65.5 nM.
In the case of “ACUGGACAUGAGGAUCACCCAUGUGGCGAUACCAGUUUCAGCGGGAACCCUUGGCAGCGCGGUGCCGGCCAUAGAAGUUCUGGGA”, the “apparent Kd” value [2, 5] is reported as 51.4 nM and the “apparent Kd” value [2, 6] is reported as 60.1 nM.
For “UCAACACAUGAGGAUCACCCAUGUUAUACUAGGGUAGGAUAUGACGUAGUGAAGUGCUCUUCAGAAGGACCAUGGG”, the “apparent Kd” value [2, 7] was 64.7 nM and the “apparent Kd” value [2, 8] was 30.1 nM.
In the case of “GAACAGCGGCAGAAGGACUCGCGAUUGUGUACGAACAUGAGGAUCACCCAUGUGUGAGUAUUCCAGUAGGAUAUGCGUUCUAUA”, the “apparent Kd” value [2, 9] is reported as 17.2 nM and the “apparent Kd” value [2, 10] is reported as 12.1 nM.
For “ACGAGCCUAGGAUAUACAUGAGGAUCACCCAUGUGACUGAACACUCCGGUAUGUGCGGGUAGAAGGAGGUUCCA”, the “apparent Kd” value [2, 9] was 16.3 nM and the “apparent Kd” value [2, 10] was 16.8 nM.
